Bioassay records as filed in PubChem BioAssay.
Most compounds without a hit are left out; they make up all but 11% or so of the library.
Htt clearance: mutant huntingtin protein clearance; inhibition, % at 1.5 µM; 47,000 compounds, 0.42% hits; HeLa Exon1htt(103Q)mCFP, aggregate imaging; zero = plate's median compound well;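 active = inhibition of aggregate fluorescence above about 70%, also judged a hit by eye on the cell image, limit read from the data, passing the limit was not always enough; inconclusive = no rule stated for this call; inactive = not judged a hit on image review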;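 note: cells exposed to compound for three days before fixation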
M1 antagonist: M1 muscarinic receptor (rat) antagonism; B-score at 10 µM; CHO-M1 cells, Fluo-4 calcium, ACh EC80 antagonist mode; hits give low values; 64,000 compounds, 3.4% hits;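 active = calcium fluorescence response, raw or row-and-column corrected B-score, differing from the plate sample mean either way at a set confidence level, mostly lower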
D1 mod: allosteric modulators of human D1 dopamine receptor. HEK293 D1, CRE-luciferase, dopamine EC30 potentiation; actives deviate in either direction. B-score at 10 µM. 58,000 compounds, 5.9% hits;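 active = luminescence count or its row- and column-corrected plate score outside the 99.7% band of the plate's sample wells, on either side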
M1 agonist: M1 muscarinic receptor agonism; CHO-M1 cells, Fluo-4 calcium fluorescence, agonist mode; hits give high values; B-score at 10 µM; AID 626; 64,000 compounds, 3% hits;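 active = fluorescence rise, raw or as B-score row- and column-corrected plate score, outside the 99.7% band of its plate's samples, either direction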
SF1 activator: activators of human nuclear receptor SF-1 | activation, % at 10 µM | 65,000 compounds, 1.9% hits | CHO-K1 Gal4-SF-1 LBD luciferase reporter; % increase over DMSO SF-1-specific signal;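 active = activation above the mean activation of all tested compounds plus 3 SD, cut at about 50% in these data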
Target sequence (Q13285 whole entry, looked up, the tested form may be a part): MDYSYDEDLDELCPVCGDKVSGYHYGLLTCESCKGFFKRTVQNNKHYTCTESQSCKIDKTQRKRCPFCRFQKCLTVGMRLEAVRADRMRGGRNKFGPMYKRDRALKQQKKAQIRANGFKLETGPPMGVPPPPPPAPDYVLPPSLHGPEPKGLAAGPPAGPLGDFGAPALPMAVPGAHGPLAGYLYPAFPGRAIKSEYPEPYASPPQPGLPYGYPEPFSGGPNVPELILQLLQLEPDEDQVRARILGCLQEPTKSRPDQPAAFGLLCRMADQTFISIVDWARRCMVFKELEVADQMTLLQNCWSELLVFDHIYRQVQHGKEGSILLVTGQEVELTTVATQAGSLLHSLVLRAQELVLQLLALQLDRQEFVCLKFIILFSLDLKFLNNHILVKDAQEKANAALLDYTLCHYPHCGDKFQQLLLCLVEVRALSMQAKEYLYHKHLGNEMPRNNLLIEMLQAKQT
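Material: CHO-K1 cells with Gal4–hSF-1 LBD chimera plus Gal4-driven luciferase / Input: 4,000 CHO-K1 cells per well / Incubation: compound exposure 20 h at 37 °C / Signal: luminescence read 15 min after SteadyLite luciferase reagent, after room-temperature equilibration / Read-out: percent activation versus DMSO / Benchmarks: DMSO negative control and −SF1 background wells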
RORa activator: activators of human nuclear receptor RORA; P35398; CHO-K1 Gal4-RORA LBD luciferase reporter, luminescence; percent increase over mock-subtracted basal signal; activation, % at 10 µM; 65,000 compounds, 1.5% hits;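 active = activation above the mean of all tested compounds plus 3 SD, cut at about 49% in these data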
M1 agonist conf: rat M1 muscarinic agonism, confirmation | CHO-M1 cells, Fluo-4 calcium fluorescence, agonist mode; actives lie on both sides | fluorescence change (max-min) at 10 µM | shares compounds with M1 agonist | 1,700 compounds, 19% hits;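 active = fluorescence change differs from the solvent-only DMSO control mean at a set confidence level in both duplicate runs; inconclusive = differs from solvent-only control mean in just one of two runs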;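 note: an EC20 dose of acetylcholine follows compound addition during the same imaging run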
M4 ag counter: activates rat M4 receptor in counter-screen for M1 agonists. fluorescence change (max-min) at 10 µM. CHO M4/Gqi5 cells, Fluo-4 calcium fluorescence, agonist mode; actives lie on both sides. shares compounds with M1 agonist. 1,700 compounds, 9% hits;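 active = fluorescence change differing from the plate's solvent-only control wells at 99.7% confidence in both duplicates, whether higher or lower; inconclusive = differs from solvent controls in only one of two duplicates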
A number is an active result; – = inactive; ? = inconclusive; · = no result shown.

SMILES	Htt clearance	M1 antagonist	D1 mod	M1 agonist	SF1 activator	RORa activator	M1 agonist conf	M4 ag counter
CN1C(=O)C(O)(CC(=O)c2ccccn2)c2cc(Br)ccc21 (centres undefined)	·	–	·	-2.7	–	–	?	–
COc1ccc(/C(O)=C2/C(=O)C(=O)N(CCN(C)C)C2c2ccc(C)cc2)cc1Cl (centres undefined)	–	–	–	–	–	–	·	·
COc1ccc(CNn2c(C)nc3ccccc3c2=O)cc1	–	–	·	5.6	–	–	–	–
CN(C)CCOc1ccccc1Cc1ccccc1	·	-6.4	–	33	–	–	–	–
Cc1ccc(S(=O)(=O)NCC2CCC(C(=O)NCCCN3CCOCC3)CC2)cc1 (centres undefined)	–	–	–	–	–	–	·	·
c1ccc(CNc2nc(N3CCOCC3)nc(N3CCOCC3)n2)cc1	–	·	·	·	·	·	·	·
Cc1cc(C)c2c(c1)-c1c(ssc1=S)C(C)(C)N2C(=O)CSc1nncn1C	–	–	–	–	–	–	·	·
COc1ccc(-c2noc(Cc3cccs3)n2)cc1	·	–	–	5.3	–	57	–	?
O=C(CCSc1nnnn1-c1ccccc1)N1CCOCC1	–	–	–	–	–	–	·	·
Clc1ccc(-n2ncc3c(NCc4ccc5c(c4)OCO5)ncnc32)cc1	·	–	–	–	–	–	·	·
CCC(c1nnnn1Cc1ccco1)N(CCN1CCOCC1)Cc1cc2cc(C)ccc2[nH]c1=O (centres undefined)	–	–	–	–	–	–	·	·
COc1ccc(Nc2ccnc3ccccc23)cc1	91	-2	-3.7	14	–	–	–	–
C=C(C)C1CC=C(C)/C(=N/NC(=O)COc2cccc3ccccc23)C1 (centres undefined)	–	·	·	·	·	·	·	·
C/C(=N\O)c1c(C)c2ccccc2n1C	·	–	·	–	–	–	·	·
CCOc1ccc(N(CC(=O)Nc2ccc(C)cc2)S(=O)(=O)c2c(C)noc2C)cc1	·	–	–	–	–	–	·	·
C=CCn1c(Cc2cccs2)nnc1SCC(=O)c1cccc(Br)c1	–	·	–	·	–	–	·	·
Cc1c(C(=O)NCc2cccs2)oc2ccc(S(=O)(=O)N3CCOCC3)cc12	·	–	·	–	–	–	·	·
CCOc1ccc(C(=O)NCc2cccs2)cc1	–	–	–	–	–	–	·	·
COC(=O)c1ccc(C2NC(C(=O)O)CS2)cc1 (centres undefined)	·	–	–	–	–	–	·	·
CCOC(=O)N1CCN(C(=O)CN(c2ccc(Oc3ccccc3)cc2)S(C)(=O)=O)CC1	·	–	·	–	–	–	·	·
Cc1cnc(-c2nnc(N(C)C(=O)C3CCCO3)s2)cn1 (centres undefined)	–	–	–	-1.7	–	–	–	–
CCOC(=O)C1CCCN(Cc2cc(Br)c(OC)cc2OC)C1 (centres undefined)	–	–	–	7.9	–	–	–	?
COc1ccc2cc3cc(C(=O)NCc4ccc5c(c4)OCO5)oc3nc2c1	–	–	–	2.1	–	–	?	–
Clc1ccc(-n2ncc3c(NCC4CCCO4)ncnc32)cc1 (centres undefined)	·	–	-3.57	3.4	122.1	96.4	?	–
COc1ccccc1N1CCN(C(c2ccccc2)c2nnnn2CCc2ccccc2)CC1 (centres undefined)	–	·	·	·	·	·	·	·
SMILES	Htt clearance	M1 antagonist	D1 mod	M1 agonist	SF1 activator	RORa activator	M1 agonist conf	M4 ag counter
CCOC(=O)C1CCCN(Cc2cc(OC)c(O)c(OC)c2)C1 (centres undefined)	·	–	–	3.2	–	–	60	–
Cc1ccc(-c2cn3nc(C)c(C)nc3n2)cc1	·	–	-8.5	11	–	–	103	–
O=C(Cn1nc(-c2ccccc2)ccc1=O)NCC1CCCO1 (centres undefined)	–	·	·	·	·	·	·	·
COc1cc(Nc2cc(C)nc3ncnn23)cc(OC)c1OC	·	–	–	4.4	–	–	?	–
CCNC(=O)N(C(=O)NCC)n1c(C)nnc1C	–	–	–	–	–	–	·	·
O=c1cc(NCc2ccco2)[nH]c(=O)n1-c1ccc(Br)cc1	–	–	–	–	–	–	·	·
CC(=O)n1c2ccccc2c2c1c1ccccc1n2C	·	–	–	–	–	–	·	·
COc1cc(Nc2nc3ccccc3n3nnnc23)cc(OC)c1OC	–	·	·	·	·	·	·	·
Cc1ccc(-c2nnc3c4ccccc4c(C)nn23)cc1S(=O)(=O)N1CCN(CCO)CC1	·	–	–	4.15	–	–	–	–
CC12CC(NC(=O)N1c1cccc(C(=O)NCc3ccc4c(c3)OCO4)c1)c1cc(Cl)ccc1O2 (centres undefined)	·	–	–	2.2	–	–	?	–
Cc1ccc(SCc2cc(=O)[nH]c(/N=C(\N)Nc3ccc(C)c(C)c3)n2)cc1	–	·	·	·	·	·	·	·
CCN1C(=O)N(C)C(N(O)C(=O)NC)C1(C)C (centres undefined)	·	–	–	–	–	–	·	·
CCOc1ccc(NC(=O)Nc2ccc3nccnc3c2)cc1	–	–	–	9.6	–	–	–	–
CCCNC(=O)c1cc2nc(-c3ccccc3)cc(C(F)(F)F)n2n1	–	·	·	·	·	·	·	·
COc1cc(Nc2cc(C)nc3ncnn23)cc(OC)c1	·	–	–	–	–	–	·	·
O=C(NCc1ccco1)c1cccn2c(=O)c3sccc3nc12	–	-3.2	5	2.9	–	–	–	–
CCCCn1c(=NC(=O)c2ccc3c(c2)OCO3)c(C#N)cc2c(=O)n3cccc(C)c3nc21	–	–	–	13	–	–	?	–
CC1(CC(=O)O)SC(=O)NC1=O (centres undefined)	·	–	–	–	–	–	·	·
CN1CC(=O)NC1=NC(=O)C12CC3CC(CC(C3)C1)C2	–	–	–	–	–	–	·	·
CCCCCn1c(=N)n(CC(O)COc2ccccc2OC)c2ccccc21 (centres undefined)	–	–	-5.8	3.1	–	–	–	–
CC(C)NC(=O)c1cnc(N2CCN(c3ccccn3)CC2)c2ccccc12	·	–	–	5.84	–	–	–	–
COc1ccc(CCNS(=O)(=O)c2cccc3nsnc23)cc1OC	–	–	–	–	–	–	·	·
CCn1c(CSc2nnc(-c3ccoc3C)n2C)nc2cc(S(=O)(=O)N(C)C)ccc21	–	–	–	–	–	–	·	·
O=C(CNc1ccc(Oc2ccccc2)cc1)N1CCOCC1	·	–	–	2.8	–	–	?	?
Cc1ccc(CNC(=O)CSc2ncccn2)cc1	·	–	–	–	–	–	·	·
